Only some compounds are listed: those with a hit (about 3% of all), similar ones and a draw of the others.
M4 ag: agonists of human muscarinic M4 receptor (CHRM4); CHO-K1 hM4/Gqi5, Fluo-8 calcium fluorescence; vehicle 0%, full acetylcholine response 100%; P08173; activation, % at 3 µM; hit rate 0.14% among 360,000; AID 624127;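 active means activation above the run mean over all test wells plus 3 SD, cut at about 32% in these data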;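 further: peak over basal fluorescence ratio per well then scaled between controls; 0% = DMSO wells and 100% = acetylcholine at EC100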
TAAR1 antag: antagonists of human TAAR1; CHO RD-HGA16 TAAR1, Fluo-8 calcium fluorescence, antagonist; inhibition, % at 3 µM; hit rate 1.5% among 360,000; AID 624466;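 active means inhibition above a per-plate cutoff, the mean inhibition of test compounds on that plate plus 3 SD, cut at about 49% in these data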;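 further: 0% = DMSO plus EC80 beta-PEA response and 100% = DMSO alone without agonist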
Target sequence (Q96RJ0 whole entry, looked up): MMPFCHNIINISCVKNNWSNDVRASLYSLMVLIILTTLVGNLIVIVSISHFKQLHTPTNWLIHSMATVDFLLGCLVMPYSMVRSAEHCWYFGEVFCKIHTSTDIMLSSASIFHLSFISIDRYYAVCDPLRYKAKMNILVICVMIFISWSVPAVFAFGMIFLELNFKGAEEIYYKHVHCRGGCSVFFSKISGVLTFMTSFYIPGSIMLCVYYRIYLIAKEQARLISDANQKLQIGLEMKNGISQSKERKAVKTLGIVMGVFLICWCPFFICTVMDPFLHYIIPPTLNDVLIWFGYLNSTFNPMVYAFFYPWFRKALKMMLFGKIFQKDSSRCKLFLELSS
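Material: RD-HGA16 CHO cells with stable hTAAR1 and Gα16; Dosing: single nominal final test compound concentration of 3 µM; Schedule: seeding 17-24 h prior, 75-min 37 °C, 30-min RT dye loading; Detection: kinetic Fluo-8 calcium fluorescence measurement; Measure: % inhibition from peak post-agonist over basal fluorescence ratio; Benchmarks: vehicle and agonist controls.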
CHRM4 antagonist: blocks acetylcholine activation of human M4 receptor; CHO-hM4 cells, ACh EC80, Fluo-8 calcium fluorescence; inhibition, % at 3 µM; hit rate 0.73% among 360,000;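 active means inhibition above its plate's cutoff, the mean inhibition of sample wells plus 3 SD, cut at about 27% in these data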;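 further: 0% = acetylcholine EC80 with DMSO and 100% = DMSO without agonist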
M4 PAM: positive allosteric modulators of human muscarinic M4 receptor; CHO-K1 hM4/Gqi5, Fluo-8 calcium fluorescence, ACh EC20; 0% = ACh EC20, 100% = maximal ACh; activation, % at 3 µM; hit rate 0.4% among 360,000;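 active means activation above its plate's cutoff, the mean activation of sample wells plus 3 SD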
TAAR1 ag: agonists of human TAAR1. hit rate 0.99% among 360,000. Q96RJ0. AID 624467. activation, % at 3 µM. CHO RD-HGA16 TAAR1, Fluo-8 calcium fluorescence; vehicle wells 0%, saturating PEA agonist 100%;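 active means activation above the mean activation of all test compounds in the run plus 3 SD, cut at about 38% in these data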
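System: CHO-derived RD-HGA16 cells with stable Gα16 and human TAAR1. Times: 17-24 h plating, Fluo-8 75 min 37 °C, 30 min RT. Measured by: calcium-sensitive Fluo-8 signal, excitation 470-495, emission 515-575 nm. Read-out basis: % activation relative to PEA EC100 response. Control set: DMSO and PEA EC100. Repeats: no replicates (n 1).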
TAAR1 nonsel count: nonselective antagonism, TAAR1 counter-screen; shares compounds with TAAR1 antag; counterscreen cell line, calcium fluorescence, antagonist mode; inhibition, % at 3 µM; hit rate 77% among 2,400; AID 651780; in the data active means inhibition above about 22%;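 further: CHO-Ga16 host cells stimulated with ATP at an EC80 level; 0% = agonist EC80 plus vehicle and 100% = vehicle without agonist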
TAAR1 antag conf: confirmation of human TAAR1 antagonists | shares compounds with TAAR1 antag | TAAR1-expressing cells, fluorescence antagonist read-out | inhibition, % at 3 µM | hit rate 40% among 2,400 | AID 651785; in the data active means inhibition above about 49%;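 further: CHO-Ga16 host cells challenged with agonist PEA near its EC80; 0% = agonist at EC80 plus vehicle and 100% = vehicle with no agonist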
Ga16 nonsel ag: nonselective Ga16 agonism, counter-screen; shares compounds with TAAR1 antag; Ga16-expressing cells, calcium fluorescence, agonist counterscreen; activation, % at 3 µM; hit rate 18% among 2,400; in the data active means activation above about 12%;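 further: 0% = vehicle wells and 100% = saturating stimulus response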
TAAR1 ag counter: TAAR1 agonism, antagonist counter-screen | shares compounds with TAAR1 antag | hTAAR1 cell line, fluorescence activation, agonist mode | activation, % at 3 µM | hit rate 2% among 2,400; in the data active means activation above about 37%;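 further: CHO cells stably expressing TAAR1 with calcium dye readout; 0% = DMSO vehicle and 100% = full agonist response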
Active calls of the source: *; ! = a repeat was not active.

For COc1ccccc1N1CCN(C(=O)c2sc3nc(C)nc(N4CCN(c5ccccn5)CC4)c3c2C)CC1 the results were M4 ag 16, TAAR1 antag 55*, CHRM4 antagonist 1, M4 PAM -5, TAAR1 ag 7, TAAR1 nonsel count 17, TAAR1 antag conf 34, Ga16 nonsel ag 4 and TAAR1 ag counter 5.
Screening COCC1CN(CCc2ccc(F)cc2)S(=O)(=O)c2c(OCCN3C(=O)[C@@H]4[C@H](C3=O)[C@@H]3C=C[C@H]4C3)cccc2O1 (stereo partly specified) returned TAAR1 antag 63*, TAAR1 ag 18, TAAR1 nonsel count 36*, TAAR1 antag conf 58*, Ga16 nonsel ag 9 and TAAR1 ag counter 12.
For COc1cc(CNC2CCCCCC2)cc(OC)c1O the results were M4 ag 1, TAAR1 antag -2, CHRM4 antagonist 6, M4 PAM 8 and TAAR1 ag 4.
For COc1cc(OC)c(N(C)S(=O)(=O)c2cccc(C(=O)Nc3nccs3)c2)cc1Cl the results were M4 ag 12, TAAR1 antag 63*, CHRM4 antagonist 0, M4 PAM -7, TAAR1 ag 10, TAAR1 nonsel count 28*, TAAR1 antag conf 45, Ga16 nonsel ag 8 and TAAR1 ag counter 3.
For CCOC(=O)c1c(C)[nH]c(C(=O)N/N=C\c2ccccc2Cl)c1C the results were M4 ag 10, TAAR1 antag 55*, CHRM4 antagonist -12, M4 PAM -10, TAAR1 ag 8, TAAR1 nonsel count 38*, TAAR1 antag conf 56*, Ga16 nonsel ag 11 and TAAR1 ag counter 10.
O=C(NCCc1ccc(F)cc1)C(=O)NCC1CCCN1S(=O)(=O)c1ccccc1 (stereo unspecified) was read as M4 ag 21, TAAR1 antag 65*, CHRM4 antagonist 10, M4 PAM -9, TAAR1 ag 16, TAAR1 nonsel count 27*, TAAR1 antag conf 51*, Ga16 nonsel ag 10 and TAAR1 ag counter 14.
`COc1ccc(NC(=O)C[C@H]2C(=O)N(Cc3ccccc3)C[C@@H]2c2ccc(OC)cc2)cc1` gave M4 ag 2, TAAR1 antag -8, CHRM4 antagonist -9, M4 PAM 5 and TAAR1 ag 1.
Cn1cc(CNC(=O)c2cc(-c3ccccc3)nc3ccc(Br)cc23)cn1 was read as M4 ag 4, TAAR1 antag 43, CHRM4 antagonist -7, M4 PAM -8 and TAAR1 ag 10.
For C=CCn1c2ccccc2c(=O)c2cc(C#CC3(O)CCCCC3)ccc21 the results were M4 ag 1, TAAR1 antag 66*, CHRM4 antagonist 1, M4 PAM 0, TAAR1 ag 13, TAAR1 nonsel count 30*, TAAR1 antag conf 46, Ga16 nonsel ag 5 and TAAR1 ag counter 5.
Screening Cc1cc(C(=O)COC(=O)Cn2c(C(F)(F)F)nc3ccccc32)c(C)n1Cc1ccco1 returned M4 ag 1, TAAR1 antag 51*, CHRM4 antagonist 3, M4 PAM -5, TAAR1 ag 10, TAAR1 nonsel count 17, TAAR1 antag conf 26, Ga16 nonsel ag 10 and TAAR1 ag counter 13.
O=C(N[C@@H](Cc1cccnc1)C(=O)N1CCC[C@H]1C(=O)NCc1ccccc1)c1ccc(Cl)c(Cl)c1 was read as TAAR1 antag -2 and TAAR1 ag -1.
COc1ccc(S(=O)(=O)N(C)CC(=O)NCc2ccccc2)cc1OC was read as M4 ag 0, TAAR1 antag 92*, CHRM4 antagonist 1, M4 PAM -2, TAAR1 ag -4, TAAR1 nonsel count -1, TAAR1 antag conf -4, Ga16 nonsel ag 0 and TAAR1 ag counter 0.

Assay outcomes: PubChem, The Scripps Research Institute Molecular Screening Center
